Experimental data published in ChEMBL document CHEMBL2346564, “Synthesis and biological evaluation of nitric oxide releasing derivatives of 6-amino-3-n-butylphthalide as potential antiplatelet agents” (Bioorg Med Chem Lett, 2013).
Values after ≈ are worked out from the molar mass of the structure shown.

Key:
[1] = Antiplatelet activity in rabbit platelet rich plasma assessed as inhibition of ADP-induced platelet aggregation at 0.1 mM incubated for 5 mins prior to ADP challenge measured after 5 mins by Born's turbidimetric method relative to control; format: functional; details: Oryctolagus cuniculus
How it was run: (§1)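 Rabbit platelet-rich plasma, adjusted with platelet-poor plasma (centrifuged 3000 rpm, 10 min, room temperature) to 400–450 × 10⁹ platelets/L and used within 3 h of blood collection. PRP pre-incubated with vehicle or compound (0.1 mM) for 5 min at 37 °C, then ADP 10 μM added. Maximum aggregation rate recorded over 5 min by Born turbidimetry. Inhibition (%) = 100% − MAR(compound)/MAR(vehicle). Mean ± SD, n = 6.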

[2] = Induction of nitric oxide release in phosphate buffer assessed as nitrite level at 0.1 mM measured every 15 mins for 120 mins followed by every 30 mins for 180 mins by Griess assay; format: physicochemical; details: 100 µM
How it was run: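 Compound at 0.1 mM in phosphate buffer solution, kept at room temperature for 15–300 min. Sampled every 15 min up to 120 min, then every 30 min. Samples mixed with sulfanilamide and N-(1-naphthyl)ethylenediamine dihydrochloride and held 5–10 min at room temperature in the dark. Absorbance read at 540 nm and converted to nitrite (μmol/L) with a nitrite standard curve. Intra-group variation under 10%.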

[3] = Aqueous solubility of the compound in normal saline after 5 hrs by UV-spectrophotometric analysis; details: normal saline (aqueous solubility, as described)
[4] = Antiplatelet activity in rabbit platelet rich plasma assessed as inhibition of ADP-induced platelet aggregation at 0.1 mM incubated for 5 mins prior to ADP challenge measured after 5 mins by Born's turbidimetric method in presence of hemoglobin relative to control; format: functional; details: Oryctolagus cuniculus; how it was run: as §1
Platelet [5] = experiment: Ratio of compound activity to 3-n-butylphthalide activity for inhibition of ADP-induced platelet aggregation in rabbit platelet rich plasma at 0.1 mM; format: functional, Oryctolagus cuniculus
Platelet [6] = experiment: Ratio of compound activity to 6-amino 3-n-butylphthalide activity for inhibition of ADP-induced platelet aggregation in rabbit platelet rich plasma at 0.1 mM; format: functional, Oryctolagus cuniculus

Row | SMILES | Activity [2] | solubility at 5 h [3] | inhibition at 100 µM [1] | inhibition at 100 µM [4] | Ratio (Platelet [5]) | Ratio (Platelet [6])
1 | CCCCC1OC(=O)c2cc(NC(=O)c3ccc(OCCCO[N+](=O)[O-])cc3)ccc21 (configuration not stated) | 3.88 µmol/L | 750 µM (≈ 321 µg/mL) | 22.8% | – | – | –
2 | CCCCC1OC(=O)c2cc(NC(=O)c3cccc(OCCCO[N+](=O)[O-])c3)ccc21 (configuration not stated) | 7.27 µmol/L | 1060 µM (≈ 454 µg/mL) | 28.8% | – | – | –
3 | CCCCC1OC(=O)c2ccccc21 (racemic) [RAC-3-N-BUTYLPHTHALIDE] | – | 540 µM (≈ 103 µg/mL) | 15.7% | – | – | –
4 | CCCCC1OC(=O)c2cc(NC(=O)c3ccc(OCCCCO[N+](=O)[O-])cc3)ccc21 (configuration not stated) | – | – | 18.2% | – | – | –
5 | CCCCC1OC(=O)c2cc(NC(=O)c3cccc(OCCCCO[N+](=O)[O-])c3)ccc21 (configuration not stated) | – | – | 21.6% | – | – | –
6 | CCCCC1OC(=O)c2cc(N)ccc21 (configuration not stated) | – | – | 18.4% | – | – | –
7 | Clc1ccccc1CN1CCc2sccc2C1 [TICLOPIDINE] | – | – | 26.4% | – | – | –
8 | CCCCC1OC(=O)c2cc(NC(=O)c3ccccc3OCCCCO[N+](=O)[O-])ccc21 (configuration not stated) | – | – | 13.6% | – | – | –

Now from value to compound, other results behind:

Row | Activity [2] | solubility at 5 h [3] | SMILES | inhibition at 100 µM [1] | inhibition at 100 µM [4] | Ratio (Platelet [5]) | Ratio (Platelet [6])
9 | 7.1 µmol/L | – | CCCCC1OC(=O)c2cc(NC(=O)CCCO[N+](=O)[O-])ccc21 (configuration not stated) | 28.6% | – | – | –
10 | 6.82 µmol/L | – | CCCCC1OC(=O)c2cc(NC(=O)c3cccc(OCCO[N+](=O)[O-])c3)ccc21 (configuration not stated) | 26.6% | – | – | –
11 | 12.88 µmol/L | 1180 µM (≈ 380 µg/mL) | CCCCC1OC(=O)c2cc(NC(=O)CCO[N+](=O)[O-])ccc21 (configuration not stated) | 30.4% | 23.1% | 2 | 2
12 | 2.21 µmol/L | – | CCCCC1OC(=O)c2cc(NC(=O)c3ccc(OCCO[N+](=O)[O-])cc3)ccc21 (configuration not stated) | 20% | – | – | –
13 | 2.18 µmol/L | 580 µM (≈ 248 µg/mL) | CCCCC1OC(=O)c2cc(NC(=O)c3ccccc3OCCCO[N+](=O)[O-])ccc21 (configuration not stated) | 16.7% | – | – | –
14 | 3.67 µmol/L | – | CCCCC1OC(=O)c2cc(NC(=O)CO[N+](=O)[O-])ccc21 (configuration not stated) | 22.2% | – | – | –
15 | 1.82 µmol/L | – | CCCCC1OC(=O)c2cc(NC(=O)c3ccccc3OCCO[N+](=O)[O-])ccc21 (configuration not stated) | 15.2% | – | – | –
